Laboratory results reported in ChEMBL document CHEMBL4480367 (Medchemcomm, 2019).
pEC50: −log10 of the molar value. The source made the active and inactive calls. The calls are words filed in the database; no cut-off is given here.

Assays:
[1] = test system: Saccharomyces cerevisiae; assay: Toxicity against yeast assessed as reduction in cell viability; format: organism-based
Procedure, shortened: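 Control yeast strain carrying empty plasmid, induced in 2% galactose SC medium (pH 6.5) lacking leucine, with compounds at graded concentrations for 46–48 h at 30 °C. A600 was read. Toxicity value is the concentration inhibiting proliferation by 50%.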

[2] = Cytotoxicity against MDCK cells assessed as reduction in cell viability after 24 hrs by MTT assay; format: cell-based, Canis lupus familiaris; settings: dog
Procedure, shortened: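 MDCK cells were seeded at 2 × 10^4 per well and treated next day with graded concentrations in DMEM for 24 h. MTT (5 mg mL−1 solution) was added for 4 h at 37 °C, cells were lysed for 3 h, and A575 was read. CC50 is the concentration inhibiting cell growth by 50% versus control cultures.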

[3] = test system: Influenza A virus; assay: (§1) Antiviral activity against amantadine-sensitive Influenza A virus (A/chicken/Hubei/327/2004(H5N1)) infected in MDCK cells assessed as reduction in early stage viral replication by measuring viral titer at 4 uM measured after 12 hrs by crystal violet staining-based plaque reduction assay during time-of-addition assay; format: functional, organism-based
[4] = test system: Influenza A virus; assay: Antiviral activity against Influenza A virus H5N1; format: functional, organism-based
[5] = test system: Influenza A virus; assay: as §1, with “at 1.9” for “at 4”; format: functional, organism-based
[6] = test system: Influenza A virus; assay: as §1, with “at 1.7” for “at 4”; format: functional, organism-based
[7] = biological target: Matrix protein 2 (UniProt P0DOF8); assay: Inhibition of wild type Influenza A virus (A/chicken/Hubei/327/2004(H5N1)) M2 expressed in yeast cells after 46 to 48 hrs; format: cell-based
Sequence of Matrix protein 2 (P0DOF8 whole entry): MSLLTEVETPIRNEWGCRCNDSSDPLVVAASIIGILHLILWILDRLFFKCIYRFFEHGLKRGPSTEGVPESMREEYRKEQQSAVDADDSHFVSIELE
Procedure, shortened: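 Yeast growth-restoration assay. Yeast carried the M2 coding sequence under the GAL1 promoter, grown in glucose SC medium (pH 6.5) lacking leucine, then washed and resuspended to A600 0.01 in 2% galactose SC medium. Compounds were added at graded concentrations; plates were incubated at 30 °C for 46–48 h and A600 was read. Hits were retested in triplicate for EC50.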

[8] = test system: Influenza A virus; assay: Antiviral activity against Influenza A virus (H1N1); format: functional, organism-based

Row | Structure (SMILES) | Activity [1] [µM] | CC50 at 24 h [2] [µM] | EC50 [7] | other results
1 | Cc1cc(CNS(=O)(=O)c2ccc([N+](=O)[O-])cc2)c(C)s1 | > 205.3 | > 204 |  | 
2 | O=S(=O)(NCc1csc2ccccc12)c1ccc(Cl)cc1 | 121.4 | 69.6 |  | 
3 | NC(=O)c1nc(F)cnc1O |  |  |  | Activity [3]: Active
4 | Cc1cc(C(=O)NCCSCc2ccc([N+](=O)[O-])cc2)c(C)o1 |  |  |  | pEC50 [4]: 5.90
5 | Cc1cc(CNS(=O)(=O)c2ccc(Br)cc2)c(C)s1 | 133.2 | 56.4 |  | Activity [5]: Active
6 | O=[N+]([O-])c1ccc(S(=O)(=O)NCc2csc3ccccc23)cc1 | > 192.3 | > 191 |  | 
7 | NC12CC3CC(CC(C3)C1)C2 [AMANTADINE] | > 443 | > 100 |  | Activity [6]: Active
8 | Cc1ccc(S(=O)(=O)NCc2csc3ccccc23)cc1 | > 211.08 | > 210 |  | 
9 | N#Cc1ccc(S(=O)(=O)NCc2cc3ccccc3s2)cc1 | > 204 |  | Not Active | 
10 | O=S(=O)(NCc1cc2ccccc2s1)c1ccc(F)cc1 | > 208.5 |  | Not Active | 
11 | CCOC(=O)C1=C[C@@H](OC(CC)CC)[C@H](NC(C)=O)[C@@H](N)C1.O=P(O)(O)O [OSELTAMIVIR PHOSPHATE] | > 214.5 | > 163 | Not Active | 
12 | O=S(=O)(NCc1csc2ccccc12)c1ccccc1F | 59.1 |  | Not Active | 
13 | O=[N+]([O-])c1ccc(S(=O)(=O)NCc2ccoc2)cc1 | > 237.4 | > 236 |  | 
14 | CC1CC2=C(NC(=O)NC2c2ccc(O)c(Br)c2)c2ccccc21 (stereo not drawn) |  |  |  | pEC50 [4]: 7.49; pEC50 [8]: 7.49
15 | O=[N+]([O-])c1ccc(S(=O)(=O)NCc2ccc(Cl)s2)cc1 | > 201.3 | 128 | Not Active | 
16 | O=S(=O)(NCc1csc2ccccc12)c1ccc(C(F)(F)F)cc1 | > 180.4 | 94.8 | Not Active | 
17 | Cc1cc(CNS(=O)(=O)c2ccc(C#N)cc2)c(C)o1 | 168.8 | 105 |  | 
18 | Cc1cc(CNS(=O)(=O)c2ccc(C#N)cc2)c(C)s1 | > 218.7 | > 218 |  | 
19 | Cc1cc(CNS(=O)(=O)c2ccc(Cl)cc2)c(C)o1 | 123.43 | 55.7 |  | 

Row | Structure (SMILES) | Activity [1] [µM] | CC50 at 24 h [2] [µM] | EC50 [7] | other results
20 | CC(=O)c1ccc(S(=O)(=O)NCc2csc3ccccc23)cc1 | > 194 | > 193 |  | 
21 | O=S(=O)(NCc1cc2ccccc2s1)c1ccc(Br)cc1 | > 176.2 | > 174 | Not Active | 
22 | O=S(=O)(NCc1csc2ccccc12)c1cccc(F)c1 | > 208.5 |  | Not Active | 
23 | Cc1cc(CNS(=O)(=O)c2ccc(F)cc2)c(C)s1 | 120.2 |  | Not Active | 
24 | N#Cc1ccc(S(=O)(=O)NCc2csc3ccccc23)cc1 | > 204 | 122 |  | 
25 | O=[N+]([O-])c1ccc(S(=O)(=O)NCc2cccs2)cc1 | 157.5 | 133 |  | 
26 | Cc1cc(CNS(=O)(=O)c2ccc(Cl)cc2)c(C)s1 | 114.1 | 52.9 |  | 
27 | Cc1cc(CNS(=O)(=O)c2ccc([N+](=O)[O-])cc2)c(C)o1 | > 215.9 | > 152 |  | 
28 | O=S(=O)(NCc1cc2ccccc2s1)c1ccc(Cl)cc1 | > 198.3 |  | Not Active | 
29 | Cc1ccc(S(=O)(=O)NCc2cc3ccccc3s2)cc1 | > 211.08 | > 210 | Not Active | 
30 | O=S(=O)(NCc1cc2ccccc2s1)c1ccccc1F | > 180.5 |  | Not Active | 
31 | Cc1cc(CNS(=O)(=O)c2ccc(Br)cc2)c(C)o1 | 72.6 | 29.6 |  | 
32 | O=[N+]([O-])c1ccc(S(=O)(=O)NCc2cc3ccccc3s2)cc1 | > 192.3 | > 191 | Not Active | 
33 | O=S(=O)(NCc1cc2ccccc2s1)c1ccc(C(F)(F)F)cc1 | > 180.4 | > 180 | Not Active | 
34 | O=[N+]([O-])c1ccc(S(=O)(=O)NCc2ccsc2)cc1 | > 224.6 | 139 |  | 
35 | O=S(=O)(NCc1cc2ccccc2s1)c1cccc(F)c1 | > 180.5 |  | Not Active | 
36 | O=S(=O)(NCc1csc2ccccc12)c1ccc(F)cc1 | 133.8 | 98.6 |  | 
37 | Cc1cc(CNS(=O)(=O)c2ccc(F)cc2)c(C)o1 | > 236.5 | 138 |  | 
38 | O=S(=O)(NCc1csc2ccccc12)c1ccc(Br)cc1 | 134.1 | 87.1 |  | 
